From ChEMBL document CHEMBL1159342, “Nitric oxide inhibitory isopimarane-type diterpenes from Orthosiphon stamineus of Indonesia” (J Nat Prod, 2003)

The compounds below were run on J774.1 (assay: Inhibition of LPS-induced NO production in mouse J774.1 cells after 24 hrs). Settings: J774.1, 24 h.
Assay type: functional, cell-based
In short: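 Cells harvested with trypsin, seeded at 1 × 10^5 cells/well, adhered 2 h at 37 °C under 5% CO2. Medium then replaced with fresh medium containing LPS (10 µg/mL) plus test compounds at indicated concentrations, 24 h. Nitrite in supernatant measured with Griess reagent (10 min, room temperature), absorbance 550 nm. Quantified against NaNO2 standard curve in medium, medium-only blank subtracted.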

Row | Structure (SMILES) | IC50 [µM]
1 | CNC(=N)NCCC[C@H](N)C(=O)O [TILARGININE] | 26
2 | C[C@@H]1C[C@H]2[C@@H]3CCC4=CC(=O)C=C[C@]4(C)[C@@]3(F)[C@@H](O)C[C@]2(C)[C@@]1(O)C(=O)CO [DEXAMETHASONE] | 170
3 | C=C[C@@]1(C)CC(=O)[C@H]2[C@](O)(C1=O)[C@H](OC(C)=O)C[C@H]1C(C)(C)[C@H](OC(C)=O)[C@H](OC(C)=O)[C@H](OC(=O)c3ccccc3)[C@@]12C [ORTHOSIPHOL J] | 66.3
4 | C=C[C@@]1(C)C[C@@H](O)[C@H]2[C@](O)(C1=O)[C@H](OC(C)=O)C[C@H]1C(C)(C)[C@H](OC(C)=O)[C@H](O)[C@H](OC(=O)c3ccccc3)[C@@]12C [ORTHOSIPHOL V] | 54.5
5 | C=C[C@@]1(C)C[C@@H](OC(=O)c2ccccc2)[C@H]2[C@](O)(C1=O)[C@H](O)C[C@H]1C(C)(C)[C@H](O)[C@H](OC(C)=O)[C@H](OC(=O)c3ccccc3)[C@@]12C [ORTHOSIPHOL T] | 35.9
6 | C=C[C@@]1(C)C[C@@H](OC(=O)c2ccccc2)[C@@H]2[C@@]3(C)C=C(OC(C)=O)C(=O)C(C)(C)[C@@H]3C[C@@H](OC(C)=O)[C@@]2(O)C1=O [ORTHOSIPHOL D] | 14.4
7 | C=C[C@@]1(C)C[C@@H](O)[C@H]2[C@](O)(C1=O)[C@H](OC(C)=O)C[C@H]1C(C)(C)[C@H](O)[C@H](OC(C)=O)[C@H](OC(=O)c3ccccc3)[C@@]12C [ORTHOSIPHOL W] | 57.6
8 | C=C[C@@]1(C)CC(=O)[C@H]2[C@](O)(C1=O)[C@H](O)C[C@H]1C(C)(C)[C@H](OC(C)=O)[C@H](OC(C)=O)[C@H](OC(=O)c3ccccc3)[C@@]12C [ORTHOSIPHOL I] | 102
9 | C=C[C@@]1(C)C[C@@H](OC(=O)c2ccccc2)[C@@H]2[C@@](C)(CC(=O)O)[C@H](C(C)(C)C(=O)OC)C[C@@H](OC(C)=O)[C@@]2(O)C1=O [SECOORTHOSIPHOL B] | 127
10 | C=C[C@]1(C)C(=O)[C@]2(O)[C@H](OC(C)=O)C[C@H]3C(C)(C)[C@H](OC(C)=O)[C@H](O)[C@H](OC(=O)c4ccccc4)[C@]3(C)[C@H]2[C@H](OC(=O)c2ccccc2)[C@H]1O [ORTHOSIPHOL R] | 35.7
11 | C=C[C@@]1(C)C[C@@H](O)[C@@H]2[C@@]3(C)C=C(OC(C)=O)C(=O)C(C)(C)[C@@H]3C[C@@H](OC(C)=O)[C@@]2(O)C1=O [ORTHOSIPHOL Y] | 37.9
12 | C=C[C@@]1(C)C[C@@H](O)[C@H]2[C@](O)(C1=O)[C@H](O)C[C@H]1C(C)(C)[C@H](OC(C)=O)[C@H](OC(C)=O)[C@H](OC(=O)c3ccccc3)[C@@]12C [ORTHOSIPHOL G] | 145

Results, then the compound that gave them:

Row | IC50 [µM] | Structure (SMILES)
13 | 32.1 | C=C[C@@]1(C)CC(=O)[C@H]2[C@](O)(C1=O)[C@H](OC(C)=O)C[C@H]1C(C)(C)[C@H](OC(=O)c3ccccc3)[C@H](OC(C)=O)[C@H](OC(=O)c3ccccc3)[C@@]12C [ORTHOSIPHONONE A]
14 | 27.7 | C=C[C@@]1(C)C[C@@H](O)[C@H]2[C@](O)(C1=O)[C@H](OC(C)=O)C[C@H]1C(C)(C)[C@H](OC(=O)c3ccccc3)[C@H](OC(C)=O)[C@H](OC(=O)c3ccccc3)[C@@]12C [ORTHOSIPHOL O]
15 | 34.5 | C=C[C@@]1(C)C[C@@H](OC(=O)c2ccccc2)[C@H]2[C@](O)(C1=O)[C@H](O)C[C@H]1C(C)(C)[C@H](OC(C)=O)[C@H](OC(C)=O)[C@H](OC(=O)c3ccccc3)[C@@]12C [ORTHOSIPHOL F]
16 | 6.4 | C=C[C@@]1(C)C[C@@H](O)[C@H]2[C@](O)(C1=O)[C@H](O)C[C@H]1C(C)(C)[C@H](OC(=O)c3ccccc3)[C@H](OC(C)=O)[C@H](OC(=O)c3ccccc3)[C@@]12C [ORTHOSIPHOL X]
17 | 20.5 | C=C[C@@]1(C)C[C@@H](OC(=O)c2ccccc2)[C@H]2[C@](O)(C1=O)[C@H](OC(C)=O)C[C@H]1C(C)(C)[C@H](OC(C)=O)[C@H](O)[C@H](OC(=O)c3ccccc3)[C@@]12C [ORTHOSIPHOL B]
18 | 59.7 | C=C[C@@]1(C)C[C@@H](O)[C@H]2[C@](O)(C1=O)[C@H](OC(C)=O)C[C@H]1C(C)(C)[C@H](OC(C)=O)[C@H](OC(C)=O)[C@H](OC(=O)c3ccccc3)[C@@]12C [ORTHOSIPHOL U]
19 | 11.5 | C=C[C@@]1(C)C[C@@H](OC(=O)c2ccccc2)[C@H]2[C@](O)(C1=O)[C@H](OC(C)=O)C[C@H]1C(C)(C)[C@H](O)[C@H](OC(C)=O)[C@H](OC(=O)c3ccccc3)[C@@]12C [ORTHOSIPHOL A]
